Data as given in ChEMBL document CHEMBL1123183, “Synthesis and antiviral properties of 5-(2-substituted vinyl)-6-aza-2'-deoxyuridines” (1986).
In brackets after ≈: the same amount, converted by molar mass.

Experiments:
Type in all cases: functional
Settings in all cases: Chlorocebus sabaeus, read-out: ID50 (the source's name)
Vero [1] = assay: In vitro antiviral activity against HSV-1(strain HFEM) in Vero cells
In short: (§1)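 Plaque reduction in confluent Vero monolayers infected with 30-40 PFU of HSV-1 (strain HFEM) or HSV-2 (strain 196), then 1 h at 37 °C. Overlay of maintenance medium with 0.75% carboxymethylcellulose and a range of compound concentrations, then 2 days at 37 °C. Cells fixed and stained, plaques counted. ID50 is the concentration giving 50% plaque inhibition.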

Vero [2] = assay: Cytotoxicity was measured by determining the incorporation of [methyl-3H]thymidine into DNA of Vero cells
In short: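 Subconfluent Vero monolayers overlaid with maintenance medium holding 1 μCi/mL [methyl-3H]thymidine plus a range of nucleoside concentrations. Incubated 18 h at 37 °C. DNA synthesis read as label in acid-precipitable material. ID50 is the concentration giving 50% reduction of thymidine incorporation.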

Vero [3] = assay: In vitro antiviral activity against HSV-2(strain 196) in Vero cells; in short: as §1

SMILES | IC50 (Vero [1]) [µg/mL] | IC50 (Vero [2]) [µg/mL] | IC50 (Vero [3]) [µg/mL]
O=Cc1nn(C2C[C@@H](O)[C@@H](CO)O2)c(=O)[nH]c1=O (stereo partly drawn) | > 500 | 180 (≈ 700 µM) | –
O=c1[nH]c(=O)n(C2C[C@@H](O)[C@@H](CO)O2)nc1/C=C/Br (stereo partly drawn) | 8 (≈ 23.9 µM) | 355 (≈ 1060 µM) | 190 (≈ 569 µM)
O=c1[nH]c(=O)n([C@H]2C[C@H](O)[C@@H](CO)O2)cc1/C=C/Br [BRIVUDINE] | 0.015 (≈ 0.045 µM) | 50 (≈ 150 µM) | 1.6 (≈ 4.8 µM)
O=c1[nH]c(=O)n(C2C[C@@H](O)[C@@H](CO)O2)nc1/C=C(\F)Br (stereo partly drawn) | > 250 | > 500 | > 250
COC(=O)/C=C/c1nn(C2C[C@@H](O)[C@@H](CO)O2)c(=O)[nH]c1=O (stereo partly drawn) | > 500 | > 500 | –
O=c1[nH]c(=O)n(C2C[C@@H](O)[C@@H](CO)O2)nc1CC(F)(F)F (stereo partly drawn) | > 250 | > 500 | > 250
COC(F)(F)Cc1nn(C2C[C@@H](O)[C@@H](CO)O2)c(=O)[nH]c1=O (stereo partly drawn) | 82 (≈ 254 µM) | > 500 | > 250
O=C(O)/C=C/c1nn(C2C[C@@H](O)[C@@H](CO)O2)c(=O)[nH]c1=O (stereo partly drawn) | > 250 | > 500 | –
O=c1[nH]c(=O)n(C2C[C@@H](O)[C@@H](CO)O2)nc1-c1ccoc1 (stereo partly drawn) | 42 (≈ 142 µM) | 45 (≈ 152 µM) | 39 (≈ 132 µM)
O=c1[nH]c(=O)n(C2C[C@@H](O)[C@@H](CO)O2)nc1/C=C/Cl (stereo partly drawn) | 20 (≈ 69 µM) | > 500 | 215 (≈ 742 µM)
CS/C=C/c1nn(C2C[C@@H](O)[C@@H](CO)O2)c(=O)[nH]c1=O (stereo partly drawn) | > 250 | 420 (≈ 1390 µM) | > 250
O=c1[nH]c(=O)n(C2C[C@@H](O)[C@@H](CO)O2)nc1C=C(Br)Br (stereo partly drawn) | 100 (≈ 242 µM) | > 500 | 100 (≈ 242 µM)
